Laboratory results: ChEMBL document CHEMBL4257504, “Tricyclic xanthine derivatives containing a basic substituent: adenosine receptor affinity and drug-related properties” (Medchemcomm, 2018)
Converted amounts (≈) assume the structure as drawn.

Assays:
[1] = biological target: T1, Adenosine receptor A1 (Rattus norvegicus, UniProt P25099); assay: Displacement of [3H]CCPA from adenosine A1 receptor in rat brain cortical membranes; format: cell membranes
T1 sequence (P25099 whole entry): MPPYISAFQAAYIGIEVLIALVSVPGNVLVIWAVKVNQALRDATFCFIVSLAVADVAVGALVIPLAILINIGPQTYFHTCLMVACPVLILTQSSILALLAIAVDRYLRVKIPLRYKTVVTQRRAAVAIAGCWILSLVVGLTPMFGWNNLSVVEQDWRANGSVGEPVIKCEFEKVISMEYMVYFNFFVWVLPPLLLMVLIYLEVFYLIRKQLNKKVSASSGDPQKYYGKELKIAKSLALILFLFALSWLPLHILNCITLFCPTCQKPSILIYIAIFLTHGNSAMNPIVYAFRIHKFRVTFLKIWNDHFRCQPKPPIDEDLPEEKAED
In short: (§1)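 Membrane radioligand binding: A1 in rat brain cortical membranes and A2A in rat brain striatal membranes, with human A1 and A2A in recombinant CHO cell membranes. Radioligands are [3H]CCPA for A1 and [3H]MSX-2 for A2A. Full concentration-inhibition curves use six to ten concentrations spanning three orders of magnitude, with at least three independent experiments.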

[2] = biological target: Adenosine receptor A2a (Rattus norvegicus, UniProt P30543); assay: Displacement of [3H]MSX-2 from adenosine A2A receptor in rat brain striatal membranes; format: cell membranes, Striatum, Membrane; in short: as §1
[3] = biological target: T2, Adenosine receptor A2b (Homo sapiens, UniProt P29275); assay: […] from human adenosine A2B receptor expressed in CHO cell membranes; settings: in the assay text read “[3H]PSB-603” for “[3H]PSB-602”
T2 sequence (P29275 whole entry): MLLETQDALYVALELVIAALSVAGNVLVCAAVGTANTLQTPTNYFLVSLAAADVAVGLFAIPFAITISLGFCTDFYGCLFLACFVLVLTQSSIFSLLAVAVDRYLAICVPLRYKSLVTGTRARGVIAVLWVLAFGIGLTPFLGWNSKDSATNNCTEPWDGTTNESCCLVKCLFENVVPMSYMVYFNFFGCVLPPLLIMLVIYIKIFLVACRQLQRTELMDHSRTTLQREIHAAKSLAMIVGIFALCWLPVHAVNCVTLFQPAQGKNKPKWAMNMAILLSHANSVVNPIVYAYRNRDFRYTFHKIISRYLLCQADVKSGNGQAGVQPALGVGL
In short: (§2)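 Membranes from CHO cells recombinantly expressing human A2B or A3 receptor. Radioligands are [3H]PSB-603 for A2B and [3H]PSB-11 for A3. Competition curves use six to ten test-compound concentrations spanning three orders of magnitude, with at least three independent experiments.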

[4] = biological target: T3, Adenosine receptor A3 (Homo sapiens, UniProt P0DMS8); assay: Displacement of [3H]PSB-11 from human adenosine A3 receptor expressed in CHO cell membranes; in short: as §2
T3 sequence (P0DMS8 whole entry): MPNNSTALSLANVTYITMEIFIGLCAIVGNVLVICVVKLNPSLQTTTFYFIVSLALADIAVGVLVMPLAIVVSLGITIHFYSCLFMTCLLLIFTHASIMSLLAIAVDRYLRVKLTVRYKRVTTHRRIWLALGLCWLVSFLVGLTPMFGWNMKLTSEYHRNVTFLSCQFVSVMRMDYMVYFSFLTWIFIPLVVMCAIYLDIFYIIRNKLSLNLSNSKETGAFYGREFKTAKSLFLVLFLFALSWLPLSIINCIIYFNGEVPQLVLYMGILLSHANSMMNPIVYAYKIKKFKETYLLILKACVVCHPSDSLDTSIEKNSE

[5] = biological target: T4, Adenosine receptor A3 (Homo sapiens) (UniProt P0DMS8); assay: Displacement of [3H]PSB-11 from human adenosine A3 receptor expressed in CHO cell membranes at 1 uM relative to control
T4 sequence (whole entry): T3 sequence (P0DMS8 whole entry)

[6] = biological target: T5, Adenosine receptor A2b (Homo sapiens) (UniProt P29275); assay: Displacement of [3H]PSB-603 from human adenosine A2B receptor expressed in CHO cell membranes at 1 uM relative to control
T5 sequence (whole entry): T2 sequence (P29275 whole entry)

[7] = biological target: T6, Adenosine receptor A1 (Rattus norvegicus) (UniProt P25099); assay: Displacement of [3H]CCPA from adenosine A1 receptor in rat brain cortical membranes at 1 uM relative to control; format: cell membranes
T6 sequence (whole entry): T1 sequence (P25099 whole entry)

[8] = biological target: T2, Adenosine receptor A2b; assay: Displacement of [3H]PSB-603 from human adenosine A2B receptor expressed in CHO cell membranes
[9] = Solubility of compound in water after over night incubation by UV spectroscopic method; format: physicochemical
In short: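 Compound (10 mg, basic form) is suspended in 2 mL water, boiled 5 min, left overnight at 20 °C and filtered. The filtrate is diluted 10–80-fold in MeOH and read by UV in 90% MeOH/H2O. Concentration comes from seven-point standard curves (10^-3 to 10^-1 mg/mL) by linear regression, multiplied by the dilution factor.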

Chain of Adenosine receptor A2a (P30543 whole entry): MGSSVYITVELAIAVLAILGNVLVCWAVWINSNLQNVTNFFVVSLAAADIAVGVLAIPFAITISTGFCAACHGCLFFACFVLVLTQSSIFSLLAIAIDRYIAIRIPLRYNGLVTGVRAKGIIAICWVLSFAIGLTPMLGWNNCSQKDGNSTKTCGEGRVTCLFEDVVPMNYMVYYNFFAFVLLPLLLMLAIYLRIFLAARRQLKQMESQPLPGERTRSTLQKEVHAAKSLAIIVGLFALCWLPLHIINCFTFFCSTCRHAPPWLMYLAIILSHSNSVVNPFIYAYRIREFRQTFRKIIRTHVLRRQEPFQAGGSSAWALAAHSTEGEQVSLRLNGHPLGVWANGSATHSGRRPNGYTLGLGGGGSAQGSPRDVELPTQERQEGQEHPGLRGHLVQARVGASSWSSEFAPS

| SMILES | Ki [1] [nM] | Ki [2] [nM] | Ki [3] [nM] | Ki [4] [nM] | inhibition [5] [%] | inhibition [6] [%] | inhibition [7] [%] | Ki [8] [nM] | solubility [9] [µM] |
| --- | --- | --- | --- | --- | --- | --- | --- | --- | --- |
| CCCn1c(=O)c2c(nc3n2CCCN3CCc2ccc(OCC(=O)NCCc3ccccn3)cc2)n(CCC)c1=O | 563 | 1360 | > 1000 | > 1000 | 31 | 39 | – | – | – |
| CCCCn1c(=O)c2c(nc3n2CCCN3CCc2ccc(OCC(=O)NCCCn3ccnc3)cc2)n(CCCC)c1=O | 194 | 569 | 275 | 868 | – | – | – | – | – |
| CCCCn1c(=O)c2c(nc3n2CCCN3CCc2ccc(OCC(=O)NCc3cccc(OC)c3)cc2)n(CCCC)c1=O | 1590 | 1630 | > 1000 | > 1000 | 41 | 41 | – | – | – |
| CCCCn1c(=O)c2c(nc3n2CCCN3CCc2ccc(OCC(=O)NCCN3CCOCC3)cc2)n(CCCC)c1=O | 181 | 671 | 298 | > 1000 | 46 | – | – | – | – |
| CCCn1c(=O)c2c(nc3n2CCCN3CCc2ccc(OCC(=O)NCCCN3CCCC3)cc2)n(CCC)c1=O | 146 | 320 | 452 | > 1000 | 33 | – | – | – | – |
| CCCCn1c(=O)c2c(nc3n2CCCN3CCc2ccc(OCC(=O)NCc3ccc(Cl)cc3)cc2)n(CCCC)c1=O | 593 | 7310 | > 1000 | > 1000 | 23 | 31 | – | – | – |
| CCCn1c(=O)c2c(nc3n2CCCN3CCc2ccc(OCC(=O)NCc3ccccc3)cc2)n(CCC)c1=O | > 10000 | 3230 | > 1000 | > 1000 | 34 | 22 | 26 | – | – |
| CCCn1c(=O)c2c(nc3n2CCCN3CCc2ccc(OCC(=O)NCCCNC3CCCCC3)cc2)n(CCC)c1=O | 145 | 335 | – | 458 | – | – | – | 306 | – |
| CCCn1c(=O)c2c(nc3n2CCCN3CCc2ccc(OCC(=O)NCCN3CCCC3)cc2)n(CCC)c1=O | 113 | 551 | – | 509 | – | – | – | 193 | – |
| CCCn1c(=O)c2c(nc3n2CCCN3CCc2ccc(OCC(=O)NCc3ccc(F)cc3)cc2)n(CCC)c1=O | > 10000 | 1360 | > 1000 | > 1000 | 41 | 31 | 37 | – | – |
| CCCCn1c(=O)c2c(nc3n2CCCN3CCc2ccc(OCC(=O)NCCc3ccc(S(N)(=O)=O)cc3)cc2)n(CCCC)c1=O | > 10000 | 2270 | > 1000 | > 1000 | 23 | 31 | 27 | – | – |
| CCCCn1c(=O)c2c(nc3n2CCCN3CCc2ccc(OCC(=O)NCCCNC3CCCCC3)cc2)n(CCCC)c1=O | 118 | 1250 | 215 | 353 | – | – | – | – | – |
| CCCn1c(=O)c2c(nc3n2CCCN3CCc2ccc(OCC(=O)NCCCn3ccnc3)cc2)n(CCC)c1=O | 605 | 637 | 862 | 1000 | – | – | – | – | – |
| CCCn1c(=O)c2c(nc3n2CCCN3CCc2ccc(OCC(=O)NCCN3CCOCC3)cc2)n(CCC)c1=O | 509 | 1120 | 911 | > 1000 | 21 | – | – | – | – |
| CCCn1c(=O)c2c(nc3n2CCCN3CCc2ccc(OCC(=O)NCc3cccc(Cl)c3)cc2)n(CCC)c1=O | 1370 | 807 | > 1000 | 572 | – | 22 | – | – | – |
| CCCCn1c(=O)c2c(nc3n2CCCN3CCc2ccc(OCC(=O)NCCc3ccccn3)cc2)n(CCCC)c1=O | 382 | 1070 | > 1000 | > 1000 | 44 | 39 | – | – | – |
| CCCCn1c(=O)c2c(nc3n2CCCN3CCc2ccc(OCC(=O)NCc3cccc(Cl)c3)cc2)n(CCCC)c1=O | 684 | 6520 | > 1000 | > 1000 | 42 | 18 | – | – | – |
| CCCCn1c(=O)c2c(nc3n2CCCN3CCc2ccc(OCC(=O)NCc3ccccc3)cc2)n(CCCC)c1=O | 320 | 1290 | 578 | 602 | – | – | – | – | – |
| CCCn1c(=O)c2c(nc3n2CCCN3CCc2ccc(OCC(=O)NCCc3ccc(S(N)(=O)=O)cc3)cc2)n(CCC)c1=O | 10000 | 1870 | > 1000 | > 1000 | 28 | 30 | 45 | – | – |
| CCCCn1c(=O)c2c(nc3n2CCCN3CCc2ccc(OCC(=O)NCCN(CC)CC)cc2)n(CCCC)c1=O | 50.7 | 242 | – | 155 | – | – | – | 113 | 189 (≈ 113 µg/mL) |
| CCCn1c(=O)c2c(nc3n2CCCN3CCc2ccc(OCC(=O)NCCCN(CC)CC)cc2)n(CCC)c1=O | 136 | 303 | – | > 1000 | 36 | – | – | 340 | 823 (≈ 479 µg/mL) |
| CCCn1c(=O)c2c(nc3n2CCCN3CCc2ccc(OCC(=O)NCCN(CC)CC)cc2)n(CCC)c1=O | 120 | 271 | 179 | 508 | – | – | – | – | 1080 (≈ 615 µg/mL) |
